The results in this text go back to ChEMBL document CHEMBL1135991 (J Med Chem, 2002).

A value given as a limit tells only on which side of the number the result lay.

Experiment [1] deals with T1, Melanocortin receptor 5 (Homo sapiens, UniProt P33032). In words: Effective concentration against human melanocortin 5 receptor (hMC5R) in HEK293 cells. Type of experiment: cell-based. An outline of the steps: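 Transfected HEK293 cells were seeded 50 000/well 48 h ahead. They were preincubated 1 min at 37 °C in EBSS with IBMX, then given varying melanotropin concentrations for 3 min at 37 °C. The reaction was stopped with ice-cold Tris/EDTA and lysates boiled 15 min. Supernatant cAMP was measured by competitive binding kit. EC50 came from a nonlinear least-squares fit; duplicate experiments, each in triplicate.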
T1 sequence (P33032 whole entry): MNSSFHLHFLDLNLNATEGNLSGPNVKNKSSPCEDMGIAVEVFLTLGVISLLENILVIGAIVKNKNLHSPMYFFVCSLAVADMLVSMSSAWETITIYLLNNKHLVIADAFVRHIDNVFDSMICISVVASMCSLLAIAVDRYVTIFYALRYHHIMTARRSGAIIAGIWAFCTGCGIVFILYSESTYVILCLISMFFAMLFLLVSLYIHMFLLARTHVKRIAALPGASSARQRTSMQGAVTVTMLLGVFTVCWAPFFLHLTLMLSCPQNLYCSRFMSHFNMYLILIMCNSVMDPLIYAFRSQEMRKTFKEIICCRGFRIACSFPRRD

Experiment [2] addresses T2, Melanocortin receptor 3 (Homo sapiens, UniProt P41968). In words: Binding affinity for human Melanocortin-3 receptor (hMC3R) expressed in HEK293 cells. It is filed as cell-based.
The target in experiment [3] is T1, Melanocortin receptor 5. In words: Binding affinity for human melanocortin 5 receptor (hMC5R) expressed in HEK293 cells. It is filed as cell-based.
The target of experiment [4] is T3, Melanocortin receptor 4 (Homo sapiens, UniProt P32245). In words: Binding affinity for human Melanocortin-4 receptor (hMC4R).
T3 sequence (P32245 whole entry): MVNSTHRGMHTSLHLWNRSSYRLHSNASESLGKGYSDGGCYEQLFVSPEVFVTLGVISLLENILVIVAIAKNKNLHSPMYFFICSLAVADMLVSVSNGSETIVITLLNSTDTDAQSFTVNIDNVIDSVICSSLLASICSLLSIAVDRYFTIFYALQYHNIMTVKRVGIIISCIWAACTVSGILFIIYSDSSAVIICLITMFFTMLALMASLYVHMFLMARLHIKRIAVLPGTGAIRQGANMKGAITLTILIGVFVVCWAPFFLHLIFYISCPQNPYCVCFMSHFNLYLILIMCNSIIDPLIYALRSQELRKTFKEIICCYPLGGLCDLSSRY
In experiment [5] the target is T2, Melanocortin receptor 3. In words: Inhibition of human Melanocortin-3 receptor (hMC3R) expressed in HEK293 cells. It is filed as cell-based.
In experiment [6] the target is T3, Melanocortin receptor 4. In words: Inhibition of binding to human Melanocortin-4 receptor (hMC4R).
Experiment [7] concerns the target T3, Melanocortin receptor 4. In words: Stimulation of intracellular cAMP levels in CHO cells expressing human Melanocortin-4 receptor. Type of experiment: functional, cell-based. (In general: Cyclic AMP is a second messenger, typically raised through Gs and lowered through Gi signalling.)
The target in experiment [8] is T2, Melanocortin receptor 3. In words: Stimulation of intracellular cAMP levels in HEK293 cells expressing human Melanocortin-3 receptor.
Experiment [9] concerns the target T1, Melanocortin receptor 5. In words: Stimulation of intracellular cAMP levels in HEK293 cells expressing human melanocortin 5 receptor.
The species named for experiment [10] is Homo sapiens. In words: Selectivity as ratio of binding affinity for human melanocortin 1 and melanocortin 3 receptors.
Experiment [11] has as its target Melanocortin receptor (M1 and M4) (Homo sapiens) (UniProt P32245+Q01726). In words: Selectivity as ratio of binding affinity for human melanocortin 1 and melanocortin 4 receptors. Type of experiment: protein assay.

T2 sequence (P41968 whole entry): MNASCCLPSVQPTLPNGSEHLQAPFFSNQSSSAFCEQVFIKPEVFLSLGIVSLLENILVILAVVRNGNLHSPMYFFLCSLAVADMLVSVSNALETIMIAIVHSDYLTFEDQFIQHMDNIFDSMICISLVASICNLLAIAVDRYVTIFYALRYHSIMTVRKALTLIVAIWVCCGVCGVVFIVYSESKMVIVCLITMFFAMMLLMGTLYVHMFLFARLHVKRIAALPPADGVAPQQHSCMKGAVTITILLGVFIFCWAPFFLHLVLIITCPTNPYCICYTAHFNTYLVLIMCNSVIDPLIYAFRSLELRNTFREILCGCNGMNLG

One may read the EC50 as the concentration needed to bring the measured effect to its halfway point. A lower EC50 goes with a more potent agent. Broadly, the Ki is a measure of affinity in units of concentration, obtained from inhibition or displacement. Read a low Ki as a stronger hold on the target. For the compound `N=C(N)NCCC[C@@H]1NC(=O)[C@@H](Cc2ccccc2)NC(=O)[C@H](Cc2c[nH]cn2)NC(=O)CCCC(=O)NCCCC[C@@H](C(N)=O)NC(=O)[C@H](Cc2c[nH]c3ccccc23)NC1=O`, the EC50 in experiment [1] is over 10000 nM; in experiment [5] it was 75 nM; in experiment [6], 50 nM. Further, the Ki in [2] is 110 nM; in experiment [3], 3100 nM; in experiment [4] it was 670 nM.

With `C[C@@H]1NC(=O)[C@@H](Cc2ccccc2)NC(=O)[C@H](Cc2c[nH]cn2)NC(=O)CCC(=O)NCCCC[C@H](C(N)=O)NC(=O)[C@@H](Cc2c[nH]c3ccccc23)NC1=O`, the results for the ACT in experiment [7], in experiment [8] and in experiment [9] were 0%, 53% and 0%, respectively.

For `N=C(N)NCCC[C@H]1NC(=O)[C@H](Cc2ccccc2)NC(=O)[C@H]2CCCN2C(=O)CCC(=O)NCCCC[C@@H](C(N)=O)NC(=O)[C@H](Cc2c[nH]c3ccccc23)NC1=O`, the ACT turned out to be 60.5% in experiment [7], 21% in experiment [8] and 100% in experiment [9].

Turning to `N=C(N)NCCC[C@@H]1NC(=O)[C@@H](Cc2ccc3ccccc3c2)NC(=O)[C@H](Cc2c[nH]cn2)NC(=O)CCC(=O)NCCCC[C@H](C(N)=O)NC(=O)[C@@H](Cc2c[nH]c3ccccc23)NC1=O`, the ACT in [7] amounted to 35%; in experiment [8], 88%; in experiment [9], 100%.

On to `N=C(N)NCCC[C@H](NC(=O)[C@@H](Cc1ccccc1)NC(=O)[C@H](Cc1cnc[nH]1)NC(=O)CCC(=O)O)C(=O)N[C@@H](Cc1c[nH]c2ccccc12)C(=O)N[C@@H](CCCCN)C(N)=O`, for which the EC50 in experiment [1] was 1100 nM; in experiment [5] it was 68 nM; in [6] it was 3000 nM. In addition, the Ki in experiment [2] amounted to 140 nM; in experiment [3], 880 nM; in experiment [4], 630 nM.

In the case of `N=C(N)NCCC[C@@H]1NC(=O)[C@@H](Cc2ccc3ccccc3c2)NC(=O)[C@H](Cc2cnc[nH]2)NC(=O)c2ccccc2C(=O)NCCCC[C@@H](C(N)=O)NC(=O)[C@H](Cc2c[nH]c3ccccc23)NC1=O`, the EC50 in [1] was 640 nM; in experiment [5], 18 nM; in experiment [6], over 10000 nM. Moreover, the Ki in experiment [2] was 7.8 nM; in [3], 5700 nM; in [4], 57 nM.

For `NCCCC[C@H](NC(=O)[C@H](Cc1c[nH]c2ccccc12)NC(=O)[C@H](CCCN=C(N)N)NC(=O)[C@@H](Cc1ccccc1)NC(=O)[C@H](Cc1c[nH]cn1)NC(=O)CCC(=O)O)C(N)=O`, the results for the ACT in [7], in experiment [8] and in experiment [9] were 26.5%, 100% and 100%, respectively.

On to `N=C(N)NCCC[C@@H]1NC(=O)[C@@H](Cc2ccc3ccccc3c2)NC(=O)[C@H](Cc2c[nH]cn2)NC(=O)CCC(=O)NCCCC[C@@H](C(N)=O)NC(=O)[C@H](Cc2c[nH]c3ccccc23)NC1=O`, for which the figures for the EC50 in [1], in experiment [5] and in experiment [6] were 150 nM, 70 nM and 260 nM, respectively. In addition, the Ki in experiment [2] is 12.1 nM; in experiment [3], 140 nM; in [4] it was 87 nM.

Regarding `N=C(N)NCCC[C@@H]1NC(=O)[C@@H](Cc2ccccc2)NC(=O)[C@@H]2CCCN2C(=O)CCC(=O)NCCCC[C@@H](C(N)=O)NC(=O)[C@H](Cc2c[nH]c3ccccc23)NC1=O`, the figures for the 50% effective concentration (EC50) in experiment [1] (hek293), in [5] (hek293) and in [6] were 1300 nM, 790 nM and 2300 nM, respectively. Besides, the Ki turned out to be 390 nM in experiment [2] (hek293), 990 nM in experiment [3] (hek293) and 190 nM in experiment [4].

For `N=C(N)NCCC[C@@H]1NC(=O)[C@@H](Cc2ccc3ccccc3c2)NC(=O)[C@H](Cc2c[nH]cn2)NC(=O)c2ccccc2C(=O)NCCCC[C@H](C(N)=O)NC(=O)[C@@H](Cc2c[nH]c3ccccc23)NC1=O`, the ACT in [7] amounted to 0%; in experiment [8], 36%; in experiment [9], 56%.

For `N=C(N)NCCC[C@@H]1NC(=O)[C@@H](Cc2ccc3ccccc3c2)NC(=O)[C@H](Cc2cnc[nH]2)NC(=O)CCCC(=O)NCCCC[C@@H](C(N)=O)NC(=O)[C@H](Cc2c[nH]c3ccccc23)NC1=O`, the EC50 in experiment [1] is 1.01 nM; in experiment [5] it was over 10000 nM; in [6] it was 1200 nM. Also, the Ki came to 5.9 nM in [2], 26 nM in experiment [3] and 220 nM in experiment [4].

Consider `N=C(N)NCCC[C@@H]1NC(=O)[C@@H](Cc2ccccc2)NC(=O)[C@H](Cc2c[nH]cn2)NC(=O)CCC(=O)NCCCC[C@@H](C(N)=O)NC(=O)[C@H](Cc2c[nH]c3ccccc23)NC1=O`, for which the results for the EC50 in experiment [1], in experiment [5] and in experiment [6] were 560 nM, 70 nM and 1.6 nM, respectively. Further, the Ki in experiment [2] is 77 nM; in [3] it was 660 nM; in [4], 5.7 nM.

With `N=C(N)NCCC[C@@H]1NC(=O)[C@@H](Cc2ccccc2)NC(=O)[C@H](Cc2c[nH]cn2)NC(=O)c2ccccc2C(=O)NCCCC[C@H](C(N)=O)NC(=O)[C@@H](Cc2c[nH]c3ccccc23)NC1=O`, the ACT in [7] turned out to be 98%; in [8] it was 76%; in experiment [9], 0%.

Consider `N=C(N)NCCC[C@@H]1NC(=O)[C@@H](Cc2ccccc2)NC(=O)[C@H](Cc2cnc[nH]2)NC(=O)c2ccccc2C(=O)NCCCC[C@@H](C(N)=O)NC(=O)[C@H](Cc2c[nH]c3ccccc23)NC1=O`, for which the EC50 in [1] is over 5000 nM; in experiment [5] it was 13 nM; in [6], 70 nM. The Ki in experiment [2] was found to be 280 nM; in [4] it was 58 nM.

As for `C[C@@H]1NC(=O)[C@@H](Cc2ccccc2)NC(=O)[C@H](Cc2cnc[nH]2)NC(=O)CCC(=O)NCCCC[C@@H](C(N)=O)NC(=O)[C@H](Cc2c[nH]c3ccccc23)NC1=O`, the EC50 in [1] was over 10000 nM; in experiment [5], 1000 nM; in experiment [6], over 1000 nM. In addition, the inhibitory constant (Ki) in experiment [2] is 370 nM.

Consider `C[C@@H]1NC(=O)CCC(=O)NCCCC[C@@H](C(N)=O)NC(=O)[C@H](Cc2c[nH]c3ccccc23)NC(=O)[C@H](CCCN=C(N)N)NC(=O)[C@@H](Cc2ccccc2)NC1=O`, for which the EC50 in [1] is over 10000 nM; in experiment [5], 42 nM; in experiment [6] it was 22 nM. Further, the Ki turned out to be 1400 nM in [2] and 1700 nM in experiment [4].

For the compound `N=C(N)NCCC[C@@H]1NC(=O)[C@@H](Cc2ccccc2)NC(=O)[C@H](Cc2c[nH]cn2)NC(=O)CCC(=O)NCCCC[C@H](C(N)=O)NC(=O)[C@@H](Cc2c[nH]c3ccccc23)NC1=O`, the ACT came to 100% in experiment [7], 95% in experiment [8] and 67% in [9]. Also, the Selectivity ratio is 52.5 in experiment [10] and 700 in [11].

For the compound `C[C@H]1NC(=O)[C@H](Cc2c[nH]cn2)NC(=O)CCC(=O)NCCCC[C@H](C(N)=O)NC(=O)[C@@H](Cc2c[nH]c3ccccc23)NC(=O)[C@H](CCCN=C(N)N)NC1=O`, the ACT in [7], in experiment [8] and in experiment [9] was 0% in each case.

Turning to `C[C@@H]1NC(=O)CCC(=O)NCCCC[C@H](C(N)=O)NC(=O)[C@@H](Cc2c[nH]c3ccccc23)NC(=O)[C@H](CCCN=C(N)N)NC(=O)[C@@H](Cc2ccccc2)NC1=O`, the ACT was determined as 35% in experiment [7], 19% in experiment [8] and 0% in experiment [9].

Turning to `N=C(N)NCCC[C@@H]1NC(=O)[C@@H](Cc2ccccc2)NC(=O)[C@H](Cc2c[nH]cn2)NC(=O)CCCC(=O)NCCCC[C@H](C(N)=O)NC(=O)[C@@H](Cc2c[nH]c3ccccc23)NC1=O`, the ACT in [7] amounted to 100%; in experiment [8], 100%; in experiment [9], 0%.

In the case of `C[C@H]1NC(=O)[C@H](Cc2c[nH]cn2)NC(=O)CCC(=O)NCCCC[C@@H](C(N)=O)NC(=O)[C@H](Cc2c[nH]c3ccccc23)NC(=O)[C@H](CCCN=C(N)N)NC1=O`, the EC50 in [1] (hek293), in [5] (hek293) and in [6] was over 10000 nM in each case.

Regarding `N=C(N)NCCC[C@@H]1NC(=O)[C@@H](Cc2ccc3ccccc3c2)NC(=O)[C@H](Cc2c[nH]cn2)NC(=O)CCCC(=O)NCCCC[C@H](C(N)=O)NC(=O)[C@@H](Cc2c[nH]c3ccccc23)NC1=O`, the ACT in experiment [7] was found to be 22.8%; in experiment [8], 0%; in [9] it was 81%.
